Results published in ChEMBL document CHEMBL2331117 (J Med Chem, 2013).

Columns and labels:
[1] = Plasma concentration in athymic mouse plasma xenografted with human MCF7 cells at 100 mg/kg, po after 4 hrs; type: ADME, organism-based; design: dose 100 mg/kg, route oral
In short: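 MCF-7 cells (5 × 10^6 in 50% cold HBSS/50% growth-factor-reduced Matrigel) implanted subcutaneously in the hindflank of 5−8-week-old female nude mice. When tumors reached 40−150 mg, mice received a single oral dose. Plasma exposure was measured after dosing, and scheduled takedown was at 4 h.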

Mus musculus [2] = assay: In vivo inhibition of mTORC1-mediated phosphorylation of 4EBP1 at ([…]) in human MCF7 cells xenografted into athymic nude mouse at 100 mg/kg, po after 16 hrs by Western blotting analysis relative to control; type: functional; details: MCF7, 16 h
Mus musculus [3] = assay: In vivo inhibition of mTORC1-mediated phosphorylation of 4EBP1 at ([…]) in human MCF7 cells xenografted into athymic nude mouse at 100 mg/kg, po after 1 hr by Western blotting analysis relative to control; type: functional; details: MCF7, 1 h
Mus musculus [4] = assay: In vivo inhibition of mTORC1-mediated phosphorylation of p70S6K at […] in human MCF7 cells xenografted into athymic nude mouse at 100 mg/kg, po after 24 hrs by Western blotting analysis relative to control; type: functional; details: MCF7, 24 h
In short: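 MCF-7 cells (DMEM, 10% FBS) were implanted subcutaneously at 5 × 10^6 cells in 50% cold HBSS/50% growth-factor-reduced matrigel into the hindflank of 5−8 week old female nude mice. At tumor size 40−150 mg, mice received a single oral dose of 100 mg/kg. Tumor lysates were pooled per group. Phospho-AKT (S473, T308), p70S6K (T389), S6 (S240/244) and 4E-BP1 (T37/46) were measured by Western blot normalized to α-tubulin.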

Mus musculus [5] = assay: In vivo inhibition of mTORC2-mediated phosphorylation of AKT at […] in human MCF7 cells xenografted into athymic nude mouse at 100 mg/kg, po after 8 hrs by Western blotting analysis relative to control; type: functional; details: MCF7, 8 h
In short: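 Human MCF-7 cells were implanted subcutaneously into the hindflank of female nude mice aged 5−8 weeks, at 5 × 10^6 cells in 50% cold HBSS/50% growth-factor-reduced matrigel. At a tumor size of 40−150 mg, mice got one oral dose. Tumor lysates were pooled per group. Phospho-AKT (T308) was read by Western blot and normalized to α-tubulin.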

[6] = Plasma concentration in athymic mouse plasma xenografted with human PC3 cells at 100 mg/kg, po after 1 hr; type: ADME, organism-based, PC-3; design: dose 100 mg/kg, route oral
[7] = Volume of distribution at steady state in Beagle dog at 3 mg/kg, iv; type: ADME, organism-based, Canis lupus familiaris; design: dose 3 mg/kg, route intravenous; details: in vivo, read-out: Vdss
[8] = Clearance in Beagle dog at 3 mg/kg, iv; type: ADME, organism-based, Canis lupus familiaris; design: dose 3 mg/kg, route intravenous; details: in vivo
In short: (§1)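 Single-dose PK: female athymic nude mice (10 mg/kg), female CD rats and male beagle dogs (3 mg/kg), male cynomolgus monkeys (3 mg/kg), given iv and by oral gavage. Solution in EPW (5% ethanol/45% PEG400/water), with 1:2 HCl (m/m) for mouse, rat and dog and 1:1.5 HCl (m/m) for monkey. Plasma levels followed over 24 h.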

[9] = Half life in cynomolgus monkey at 3 mg/kg, iv; type: ADME, organism-based, Macaca fascicularis; design: dose 3 mg/kg, route intravenous; details: in vivo; in short: as §1
[10] = Tmax in CD rat at 3 mg/kg, po; type: ADME, organism-based; design: dose 3 mg/kg, route oral; details: in vivo
[11] = Cmax in CD rat at 3 mg/kg, po; type: ADME, organism-based; design: dose 3 mg/kg, route oral; details: in vivo; in short: as §1
[12] = Metabolic stability in rat liver microsomes after 30 mins; type: ADME, Microsome; details: read-out: Stability
[13] = Plasma protein binding in dog at 5 uM; type: ADME, cell-free, Canis lupus familiaris; details: read-out: PPB (converted)
Mus musculus [14] = assay: In vivo inhibition of mTORC1-mediated phosphorylation of pS6 at (serine 240/244) in human PC3 cells xenografted into athymic nude mouse at 100 mg/kg, po after 4 hrs by Western blotting analysis relative to control; type: functional; details: PC-3, 4 h
In short: (§2)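 PC-3 cells grown in DMEM with 20% FBS were implanted subcutaneously at 3 × 10^6 cells in ice-cold HBSS into the hindflank of 5−8 week old male nude mice. At tumor size 200−500 mg, mice received a single oral dose of 100 mg/kg. Plasma and tumors were collected at 1, 4, 8, 16, 24 and 32 h. Tumor lysates from each group (n = 5) were pooled. Phospho-proteins were quantified by Western blot and normalized to α-tubulin.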

Mus musculus [15] = assay: In vivo inhibition of mTORC1-mediated phosphorylation of p70S6K at […] in human PC3 cells xenografted into athymic nude mouse at 100 mg/kg, po after 32 hrs by Western blotting analysis relative to control; type: functional; details: PC-3, 32 h; in short: as §2
Mus musculus [16] = assay: In vivo inhibition of mTORC1-mediated phosphorylation of p70S6K at […] in human PC3 cells xenografted into athymic nude mouse at 100 mg/kg, po after 16 hrs by Western blotting analysis relative to control; type: functional; details: PC-3, 16 h; in short: as §2
Mus musculus [17] = assay: In vivo inhibition of mTORC2-mediated phosphorylation of AKT at […] in human PC3 cells xenografted into athymic nude mouse at 100 mg/kg, po after 24 hrs by Western blotting analysis relative to control; type: functional; details: PC-3, 24 h
In short: (§3)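 Human PC-3 cells were implanted subcutaneously into the hindflank of male nude mice aged 5−8 weeks, at 3 × 10^6 cells (passages 10−14, >95% viability) in ice-cold HBSS. At a tumor size of 200−500 mg, mice got one oral 100 mg/kg dose. Tumors were taken at 1, 4, 8, 16, 24 and 32 h. Lysates (n = 5 per group) were pooled, and phospho-AKT (T308) was read by Western blot, normalized to α-tubulin.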

Mus musculus [18] = assay: In vivo inhibition of mTORC2-mediated phosphorylation of AKT at […] in human PC3 cells xenografted into athymic nude mouse at 100 mg/kg, po after 1 hr by Western blotting analysis relative to control; type: functional; details: PC-3, 1 h; in short: as §3
[19] = target: ATP-dependent translocase ABCB1 (Homo sapiens, UniProt P08183); assay: Activity at P-glycoprotein (unknown origin)
Chain of ATP-dependent translocase ABCB1 (P08183 whole entry): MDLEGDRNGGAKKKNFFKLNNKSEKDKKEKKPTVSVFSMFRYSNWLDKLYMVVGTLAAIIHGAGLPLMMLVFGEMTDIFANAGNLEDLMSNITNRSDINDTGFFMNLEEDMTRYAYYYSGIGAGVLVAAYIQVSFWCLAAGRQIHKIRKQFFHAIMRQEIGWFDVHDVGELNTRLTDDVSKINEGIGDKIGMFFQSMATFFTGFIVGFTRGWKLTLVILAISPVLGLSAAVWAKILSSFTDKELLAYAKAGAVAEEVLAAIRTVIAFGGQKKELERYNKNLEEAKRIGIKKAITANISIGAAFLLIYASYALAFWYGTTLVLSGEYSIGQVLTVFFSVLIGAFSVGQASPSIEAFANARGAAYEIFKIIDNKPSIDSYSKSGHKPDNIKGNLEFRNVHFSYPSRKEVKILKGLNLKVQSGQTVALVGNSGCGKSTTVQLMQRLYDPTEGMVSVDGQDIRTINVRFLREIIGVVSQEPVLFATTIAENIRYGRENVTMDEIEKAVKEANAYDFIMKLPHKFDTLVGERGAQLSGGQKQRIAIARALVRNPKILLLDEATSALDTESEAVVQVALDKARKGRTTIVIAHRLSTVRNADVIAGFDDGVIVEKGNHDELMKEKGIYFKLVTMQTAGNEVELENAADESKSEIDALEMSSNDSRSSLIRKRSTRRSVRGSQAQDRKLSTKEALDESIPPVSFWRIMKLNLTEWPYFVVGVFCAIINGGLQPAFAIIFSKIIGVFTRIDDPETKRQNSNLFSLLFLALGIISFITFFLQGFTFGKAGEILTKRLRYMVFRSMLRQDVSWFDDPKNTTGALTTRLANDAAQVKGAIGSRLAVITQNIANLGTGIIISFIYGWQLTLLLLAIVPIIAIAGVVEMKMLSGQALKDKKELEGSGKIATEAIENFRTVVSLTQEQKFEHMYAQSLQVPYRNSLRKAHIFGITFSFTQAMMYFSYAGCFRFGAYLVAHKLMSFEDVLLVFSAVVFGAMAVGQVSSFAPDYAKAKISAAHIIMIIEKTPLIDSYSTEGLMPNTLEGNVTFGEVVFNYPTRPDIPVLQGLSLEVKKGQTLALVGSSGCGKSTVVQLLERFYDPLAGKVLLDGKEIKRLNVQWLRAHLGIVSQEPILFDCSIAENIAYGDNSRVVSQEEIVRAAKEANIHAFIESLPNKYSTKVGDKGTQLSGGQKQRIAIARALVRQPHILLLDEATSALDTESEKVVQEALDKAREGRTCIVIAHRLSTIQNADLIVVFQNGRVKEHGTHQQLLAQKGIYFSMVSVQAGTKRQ

- concentration at 4 h [1]: 30.1 µM
- concentration at 1 h [6]: 32.6 µM
- Vd [7]: 3.15 L/kg
- clearance [8]: 9.97 mL/min/kg
- half-life [9]: 51.6 min
- Tmax [10]: 30 min
- Cmax [11]: 0.707 µM
- remaining at 0.5 h [12]: 78%
- fraction unbound at 5 µM [13]: 0.11
- Activity [19]: > 20 µM
Structure (SMILES): Cc1c(C(=O)N2CCOc3ccc(-c4ccc(N)nc4)cc3C2)ccc(S(C)(=O)=O)c1F
- inhibition in vivo at 100 mg/kg (Mus musculus [2]): 56%
- inhibition in vivo at 100 mg/kg (Mus musculus [3]): 94%
- inhibition in vivo at 100 mg/kg (Mus musculus [4]): -19%
- inhibition in vivo at 100 mg/kg (Mus musculus [5]): -2%
- inhibition in vivo at 100 mg/kg (Mus musculus [14]): 90%
- inhibition in vivo at 100 mg/kg (Mus musculus [15]): -12%
- inhibition in vivo at 100 mg/kg (Mus musculus [16]): 66%
- inhibition in vivo at 100 mg/kg (Mus musculus [17]): 11%
- inhibition in vivo at 100 mg/kg (Mus musculus [18]): -24%
